Assay results reported in ChEMBL document CHEMBL1240425, “Design and synthesis of chloroquine analogs with anti-breast cancer property” (Eur J Med Chem, 2010).

How the values were obtained:
MCF7 [1] = assay: Antiproliferative activity against human p53+/- MCF7 cells after 48 hrs by SRB assay; format: functional; details: MCF7, 48 h
Method in brief: (§1)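 Cells (5000–10,000/well) preincubated 24 h at 37 °C, 5% CO2; MCF10A kept in mammary epithelial basal medium with MEGM supplements. Seven concentrations from 2–10-fold serial dilutions, with ≤0.1% DMSO vehicle control, were given for 48 h. Cells were TCA-fixed (10% final), then stained with 0.4% SRB. Dye was solubilized in 10 mM Tris base and read at 515–564 nm. GI50 came from variable-slope sigmoidal fits, triplicates, ≥2 experiments.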

[2] = Antiproliferative activity against human MCF10A cells after 48 hrs by SRB assay; format: cell-based, MCF-10A; method in brief: as §1
MDA-MB-231 [3] = assay: Antiproliferative activity against human p53, pRB mutant and estrogen receptor deficient MDA-MB-231 cells after 48 hrs by SRB assay; format: functional; details: MDA-MB-231, 48 h; method in brief: as §1
MDA-MB-231 [4] = assay: Ratio of GI50 for human MCF10A cells to GI50 for human p53, pRB mutant and estrogen receptor deficient MDA-MB-231 cells
MCF7 [5] = assay: Ratio of GI50 for human MCF10A cells to GI50 for human p53+/- MCF7 cells
MDA-MB-231 [6] = assay: Ratio of compound GI50 to cisplatin GI50 for human p53, pRB mutant and estrogen receptor deficient MDA-MB-231 cells after 48 hrs by SRB assay; format: functional
MCF7 [7] = assay: Ratio of compound GI50 to cisplatin GI50 for human p53+/- MCF7 cells after 48 hrs by SRB assay; format: functional

Row | GI50 (MCF7 [1]) [µM] | GI50 (MDA-MB-231 [3]) [µM] | SMILES | GI50 at 48 h [2] [µM] | RatioGI50 (MDA-MB-231 [4]) | RatioGI50 (MCF7 [5]) | RatioGI50 (MDA-MB-231 [6]) | RatioGI50 (MCF7 [7])
1 | 8.75 | 9.9 | FC(F)(F)c1ccc2c(NCCCN3CCN(c4ccccc4)CC3)ccnc2c1 | 19.8 | – | – | – | –
2 | 23.5 | 47.6 | O=C1C(=O)N(CCCNc2ccnc3cc(Cl)ccc23)c2ccccc21 | 35.9 | – | – | – | –
3 | 46.7 | 55.6 | O=C1C(=O)N(CCCNc2ccnc3cc(Cl)ccc23)c2cccc(Cl)c21 | 84.8 | – | – | – | –
4 | 21.4 | 29.8 | Clc1ccc2c(NCCCN3CCCC3)ccnc2c1 | 45.8 | – | – | – | –
5 | 4.99 | 6.33 | FC(F)(F)c1ccc2c(N3CCN(CCCNc4ccnc5cc(Cl)ccc45)CC3)ccnc2c1 | 12.9 | 2.03 | 2.58 | 3.7 | 5.16
6 | 18.8 | 50.2 | O=C1C(=O)N(CCCNc2ccnc3cc(C(F)(F)F)ccc23)c2cccc(Cl)c21 | 20.2 | – | – | – | –
7 | 34.4 | 49.4 | O=C1C(=O)N(CCCNc2ccnc3cc(C(F)(F)F)ccc23)c2cccc(Br)c21 | 33.7 | – | – | – | –
8 | 17.2 | 25.7 | FC(F)(F)c1ccc2c(NCCCN3CCN(c4ccnc5cc(C(F)(F)F)ccc45)CC3)ccnc2c1 | 30 | – | – | – | –
9 | 12.8 | 15.9 | Clc1ccc2c(NCCCN3CCN(c4ccccc4)CC3)ccnc2c1 | 12.6 | – | – | – | –
10 | 38.8 | 79.8 | FC(F)(F)c1ccc2c(NCCCN3CCOCC3)ccnc2c1 | 26.5 | – | – | – | –
11 | 17.2 | 40.2 | Clc1ccc2c(NCCCN3CCOCC3)ccnc2c1 | 86.5 | – | – | – | –
12 | 36.8 | 70.4 | FC(F)(F)c1ccc2c(NCCCN3CCCC3)ccnc2c1 | 58.6 | – | – | – | –
13 | 20.6 | 57.1 | CCN(CC)CCCNc1ccnc2cc(C(F)(F)F)ccc12 | 45.8 | – | – | – | –
14 | 45.3 | 54.1 | O=C1C(=O)N(CCCNc2ccnc3cc(C(F)(F)F)ccc23)c2ccccc21 | 46.8 | – | – | – | –
15 | 17.9 | 27.8 | CCN(CC)CCCNc1ccnc2cc(Cl)ccc12 | 65.3 | – | – | – | –
16 | 7.98 | 18.9 | O=C1C(=O)N(CCCNc2ccnc3cc(C(F)(F)F)ccc23)c2cc(Br)ccc21 | 14.6 | – | – | – | –
17 | 4.6 | 4.31 | FC(F)(F)c1ccc2c(NCCCN3CCN(c4ccnc5cc(Cl)ccc45)CC3)ccnc2c1 | 8.84 | 2.05 | 1.92 | – | –
18 | 30.8 | 43.3 | CN1CCN(CCCNc2ccnc3cc(C(F)(F)F)ccc23)CC1 | 51.7 | – | – | – | –
19 | 5.42 | 7.52 | Clc1ccc2c(NCCCN3CCN(c4ccnc5cc(Cl)ccc45)CC3)ccnc2c1 | 8.72 | – | – | – | –
20 | – | – | CCN(CC)CCCC(C)Nc1ccnc2cc(Cl)ccc12 (stereo not given) [CHLOROQUINE] | 81.3 | – | – | – | –
21 | 14.3 | 17.4 | O=C1C(=O)N(CCCNc2ccnc3cc(C(F)(F)F)ccc23)c2cc(Cl)ccc21 | 25.2 | – | – | – | –
22 | 7.36 | 15.8 | O=C1C(=O)N(CCCNc2ccnc3cc(Cl)ccc23)c2cc(Cl)ccc21 | 6.88 | – | – | – | –
23 | 32.6 | 38.6 | FC(F)(F)c1ccc2c(NCCCN3CCCCC3)ccnc2c1 | 48.8 | – | – | – | –
24 | 16.6 | 35 | O=C1C(=O)N(CCCNc2ccnc3cc(Cl)ccc23)c2cc(Br)ccc21 | 19.9 | – | – | – | –
25 | 6.57 | 16.8 | O=C1C(=O)N(CCCNc2ccnc3cc(Cl)ccc23)c2cccc(Br)c21 | 20.8 | – | – | – | –
26 | 17.1 | 19.1 | CN1CCN(CCCNc2ccnc3cc(Cl)ccc23)CC1 | 16.7 | – | – | – | –
27 | 17.7 | 38 | Clc1ccc2c(NCCCN3CCCCC3)ccnc2c1 | 47.8 | – | – | – | –
